The subject of data set [1] is Plasmodium falciparum. Kind of data set: Antiplasmodial activity against chloroquine-sensitive Plasmodium falciparum D10 by lactate dehydrogenase assay. Type of data set: functional, organism-based. An outline of the steps:
(§1)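 IC50s measured in vitro against P. falciparum D10 (chloroquine-sensitive) and Dd2 (chloroquine-resistant). Compounds insoluble in the test medium were added as suspensions in DMSO. Chloroquine served as the reference antimalarial. Values are averages over n data sets.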

Data set [2] relates to Plasmodium falciparum. Put plainly: Antiplasmodial activity against chloroquine-resistant Plasmodium falciparum Dd2 by lactate dehydrogenase assay. In kind it is functional, organism-based. An outline of the steps: as §1
Data set [3] relates to Plasmodium falciparum. Kind of data set: Resistance index, ratio of IC50 for chloroquine-resistant Plasmodium falciparum Dd2 to IC50 for chloroquine-sensitive Plasmodium falciparum D10. In kind it is functional. In short, it runs like this:
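Calculated as IC50 (Dd2) / IC50 (D10), using IC50s from the parallel in vitro assays on both P. falciparum strains.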

For a further data set, the system named is CHO. Kind of data set: Cytotoxicity against CHO cells by MTT assay. In kind it is cell-based, Cricetulus griseus. In short, it runs like this:
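MTT viability assay on Chinese hamster ovary (CHO) cells, with emetine as the reference drug. IC50 is the average of n data sets.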

A short description of data set [4]: Selectivity index, ratio of IC50 for CHO cells to IC50 for chloroquine-sensitive Plasmodium falciparum D10. In kind it is toxicity, cell-based. To be noted: hamster; for selectivity ratio: CHO cells, read-out: Selectivity Index; for Selectivity Index: cho. An outline of the steps:
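Calculated as IC50 (CHO, MTT assay) / IC50 (P. falciparum D10), using IC50s measured in this work.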

Data set [5] has as its system Plasmodium falciparum. Put plainly: Ratio of chloroquine IC50 to compound IC50 for chloroquine-resistant Plasmodium falciparum Dd2. In kind it is functional.

Consider `CC(CNc1ccnc2cc(Cl)ccc12)NCCO[C@H]1O[C@@H]2O[C@@]3(C)CC[C@H]4[C@H](C)CC[C@@H]([C@H]1C)[C@@]24OO3` (stereo not given in full), for which the IC50 (usually the concentration at which inhibition is half-maximal) in the data set on Plasmodium falciparum [1] came to 12.2 nM; in the data set with Plasmodium falciparum [2], 17.1 nM; in the data set on CHO (cho) it was 3390 nM. The “Ratio IC50” value is 1 in the data set on Plasmodium falciparum [3] and 9 in the data set with Plasmodium falciparum [5]. The selectivity ratio in data set [4] amounted to 279.

As to `C[C@H]1[C@@H](OCCNc2ccc(Nc3ccnc4cc(Cl)ccc34)cc2)O[C@@H]2O[C@@]3(C)CC[C@H]4[C@H](C)CC[C@@H]1[C@@]24OO3.O=C(O)C(=O)O`, the IC50 in the data set with Plasmodium falciparum [1] (Plasmodium falciparum, D10) came to 17.2 nM; with Plasmodium falciparum [2], 30.2 nM; in the data set on CHO (Cricetulus griseus, CHO), 35200 nM. The “Ratio IC50” value in the data set on Plasmodium falciparum [3] worked out at 2. For the same molecule, the selectivity ratio in data set [4] came to 2040.

With `CC(CNc1ccnc2cc(Cl)ccc12)NCCO[C@H]1O[C@@H]2O[C@@]3(C)CC[C@H]4[C@H](C)CC[C@@H]([C@H]1C)[C@@]24OO3.O=C(O)C(=O)O` (stereo not given in full), the half-inhibitory concentration (IC50) was determined as 14.9 nM with Plasmodium falciparum [1] (Plasmodium falciparum, D10); 20.8 nM in the data set on Plasmodium falciparum [2] (Plasmodium falciparum, Dd2); 2750 nM in the data set with CHO (Cricetulus griseus, CHO). Moreover, the “Ratio IC50” value in the data set on Plasmodium falciparum [3] stood at 1; in the data set on Plasmodium falciparum [5], 7. For the same molecule, in data set [4], the “Selectivity Index” value was 184.

In the case of `C[C@H]1[C@@H](OCCN2CCN(c3ccnc4cc(Cl)ccc34)CC2)O[C@@H]2O[C@@]3(C)CC[C@H]4[C@H](C)CC[C@@H]1[C@@]24OO3`, the IC50 in the data set on Plasmodium falciparum [1] (Plasmodium falciparum, D10) was 30.7 nM; with Plasmodium falciparum [2] (Plasmodium falciparum, Dd2), 68.5 nM; with CHO (Cricetulus griseus, CHO) it was 5920 nM. For the same molecule, the “Ratio IC50” value in the data set on Plasmodium falciparum [3] worked out at 2. Besides, in data set [4], the selectivity ratio was determined as 193.

On to `C[C@H]1[C@@H](O)O[C@@H]2O[C@@]3(C)CC[C@H]4[C@H](C)CC[C@@H]1[C@@]24OO3` [ARTENIMOL], for which the “Ratio IC50” value with Plasmodium falciparum [3] is 0.4.

For the molecule `C[C@H]1[C@@H](OCCNCCCNc2ccnc3cc(Cl)ccc23)O[C@@H]2O[C@@]3(C)CC[C@H]4[C@H](C)CC[C@@H]1[C@@]24OO3.O=C(O)C(=O)O`, the IC50 with Plasmodium falciparum [1] turned out to be 14.3 nM; in the data set on Plasmodium falciparum [2], 19.8 nM; in the data set with CHO (cho) it was 170 nM. Further, in the data set with Plasmodium falciparum [3], the “Ratio IC50” value stood at 1. Moreover, the “Selectivity Index” value in data set [4] was determined as 12.

As for `C[C@H]1[C@@H](OCCN2CCN(CCNc3ccnc4cc(Cl)ccc34)CC2)O[C@@H]2O[C@@]3(C)CC[C@H]4[C@H](C)CC[C@@H]1[C@@]24OO3.O=C(O)C(=O)O`, the IC50 in the data set with Plasmodium falciparum [1] was found to be 29 nM; in the data set with Plasmodium falciparum [2], 29.2 nM; in the data set on CHO (Cricetulus griseus, CHO), 2320 nM. Also, in the data set on Plasmodium falciparum [3], the “Ratio IC50” value was 1. In addition, the selectivity ratio in data set [4] stood at 80.

`C[C@H]1[C@@H](OCCN2CCN(CCNc3ccnc4cc(Cl)ccc34)CC2)O[C@@H]2O[C@@]3(C)CC[C@H]4[C@H](C)CC[C@@H]1[C@@]24OO3`: the IC50 in the data set with Plasmodium falciparum [1] came out at 201 nM; in the data set on Plasmodium falciparum [2], 276 nM. In addition, the “Ratio IC50” value in the data set with Plasmodium falciparum [3] is given as 1.

On to `C[C@H]1[C@@H](OCCNc2ccc(Nc3ccnc4cc(Cl)ccc34)cc2)O[C@@H]2O[C@@]3(C)CC[C@H]4[C@H](C)CC[C@@H]1[C@@]24OO3`, for which the values for the IC50 in the data set with Plasmodium falciparum [1] and in the data set with Plasmodium falciparum [2] were 30.4 nM and 69.2 nM, respectively. Further, the “Ratio IC50” value with Plasmodium falciparum [3] is reported as 2.

Consider `C[C@H]1[C@@H](OCCNCCNc2ccnc3cc(Cl)ccc23)O[C@@H]2O[C@@]3(C)CC[C@H]4[C@H](C)CC[C@@H]1[C@@]24OO3`, for which the IC50 was found to be 84.6 nM with Plasmodium falciparum [1], 153 nM in the data set on Plasmodium falciparum [2] and 33000 nM in the data set on CHO (cho). Also, the “Ratio IC50” value with Plasmodium falciparum [3] was found to be 2. Also, the “Selectivity Index” value in data set [4] was 391.

Regarding `C[C@H]1[C@@H](OCCNCCNc2ccnc3cc(Cl)ccc23)O[C@@H]2O[C@@]3(C)CC[C@H]4[C@H](C)CC[C@@H]1[C@@]24OO3.O=C(O)C(=O)O`, the half-maximal inhibitory concentration (IC50) with Plasmodium falciparum [1] was found to be 21.5 nM; with Plasmodium falciparum [2], 25.7 nM; with CHO (cho), 1640 nM. Besides, in the data set with Plasmodium falciparum [3], the “Ratio IC50” value is reported as 1. Besides, the “Selectivity Index” value in data set [4] is listed as 77.

With `CC[C@H]1CN2CCc3cc(OC)c(OC)cc3[C@@H]2C[C@@H]1C[C@H]1NCCc2cc(OC)c(OC)cc21` [EMETINE], in the data set on CHO (Cricetulus griseus, CHO), the half-maximal inhibitory concentration (IC50) amounted to 190 nM.

Take `C[C@H]1[C@@H](OCCNCCCNc2ccnc3cc(Cl)ccc23)O[C@@H]2O[C@@]3(C)CC[C@H]4[C@H](C)CC[C@@H]1[C@@]24OO3`: the IC50 in the data set with Plasmodium falciparum [1] worked out at 118 nM; in the data set with Plasmodium falciparum [2] it was 183 nM; in the data set on CHO (cho) it was 37300 nM. Also, in the data set with Plasmodium falciparum [3], the “Ratio IC50” value is 2. In addition, in data set [4], the “Selectivity Index” value was determined as 317.

Source of the values: ChEMBL document CHEMBL1681721, “Synthesis, in vitro antimalarial and cytotoxicity of artemisinin-aminoquinoline hybrids” (Bioorg Med Chem Lett, 2011).
